Tested on: MS2 coat protein
Assay: apparent Kd, MS2 coat protein; higher = weaker binding; RNA-MaP array; FMN 200 µM where present
How it was run: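 Designs were transcribed by stalled E. coli RNA polymerase on Illumina sequencing-chip clusters. They were titrated with SNAP-549-labelled MS2 coat protein from 0.7 or 1.5 nM, doubling to 3 µM, in 100 mM Tris-HCl pH 7.5, 80 mM KCl, 4 mM MgCl2, BSA, DTT, yeast tRNA and Tween-20, without and then with constant ligand. The apparent Kd is the median of filtered per-cluster fits after normalisation of green signal to red-channel RNA signal and control-cluster median Fmax.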

[1] = designed as: OFF switch for flavin mononucleotide, no ligand
[2] = ligand present: flavin mononucleotide, designed as: OFF switch for flavin mononucleotide
[3] = designed as: ON switch for flavin mononucleotide, no ligand
[4] = ligand present: flavin mononucleotide, designed as: ON switch for flavin mononucleotide

GGAUCUAUGUAGAAGGCUGUCUUAAAAUAGGACAGAGGAUAUACAUGAGGAUCACCCAUGUACUCCUUUAAAAGGAUCCAAAUA
apparent Kd [1]: 5.77 nM | apparent Kd [2]: 11 nM

GGAUCUUGGGUCAGGAUAUGCUGAUAUUUUUGUCAGCAGAAGGGACAUGAGGAUCACCCAUGUGCUUGGUUUUG
apparent Kd [1]: 11.2 nM | apparent Kd [2]: 21.8 nM

GGAUGACAAAGUCAUCCAAUACGAACAUGAGGAUCACCCAUGUAGGAUAUGCUACUCAAAGAGUAGCAGAAGGACAUGUGUCUU
apparent Kd [1]: 30 nM | apparent Kd [2]: 143 nM

GGAUGACAAAGUCAUCCAAUACGACAUGAGGAUCACCCAUGUUAGGAUAUGCUACUCAAAGAGUAGCAGAAGGACAUGUGCCUU
apparent Kd [1]: 23.7 nM | apparent Kd [2]: 33.4 nM

GGAUGACAAAGUCAUCCAAUUCGAACAUGAGGAUCACCCAUGUAGGAUAUGCUACUCAAAGAGUAGCAGAAGGACAUGUGCCUU
apparent Kd [1]: 31.7 nM | apparent Kd [2]: 173 nM

GGAUGACACAGUCAUCCAAUACGAACAUGAGGAUCACCCAUGUAGGAUAUGCUACUCAAAGAGUAGCAGAAGGACAUGUGCCUU
apparent Kd [1]: 39.1 nM | apparent Kd [2]: 257 nM

GGAUGAGAAACUCAUCCUUAACGAACAUGAGGAUCACCCAUGUAGGAUAUGCUACUCAAAGAGUAGCAGAAGGACAUGUGCCUU
apparent Kd [1]: 29.9 nM | apparent Kd [2]: 264 nM

GGAUGGACCCAGAAGGGCAGAUUCCGAGGGAUUUGAGAUGAGCGGAUAUGUAGGAUAUGGGUGGACAUGAGGAUCACCCAUGUC
apparent Kd [3]: 231 nM | apparent Kd [4]: 46.6 nM

GGAUGGUAGGGAGGAUAUGACAUGAGGAUCACCCAUGUGAAACGUCCUAGGUCAGAAGGCCCAUAAGUCAAAACCCAAAAUGUG
apparent Kd [1]: 16.7 nM | apparent Kd [2]: 153 nM

GGAUUACAUGAGGAUCACCCAUGUGAGGAUAUCGAUGUCCUCCCUCCCGUGCGGGACUCGAGAAGGCACUUGGA
apparent Kd [1]: 51.9 nM | apparent Kd [2]: 78.8 nM

GGAUUGAAUGAGGAUAUCGUAUCGGGUACGAUGCGAGAAGGCAUGACAUGAGGAUCACCCAUGUAGUGUGGGUU
apparent Kd [1]: 415 nM | apparent Kd [2]: 685 nM

GGCAAAUGAGCAGGAUAUACAGUACAUGCCUAAUGGACUCACGCACAUGAGGAUCACCCAUGUACGUAGAAGGGCUCCGAGGAG
apparent Kd [1]: 15.2 nM | apparent Kd [2]: 19.1 nM

GGCAAUAACGAGGAUAUCGUAUCGGAAACGAUACGAGAAGGUGUAACAUGAGGAUCACCCAUGUUCCUCAAGCC
apparent Kd [1]: 37.9 nM | apparent Kd [2]: 37.2 nM

GGCACUGUAGGAUAUACAUGAACAAUUGGUAUCCUCAGUCCACAUGAGGAUCACCCAUGUAGAAGGAUAGAAAA
apparent Kd [1]: 58.6 nM | apparent Kd [2]: 46.1 nM

GGCCAAGUCGAGAAGGCCGGUAGACAUGAGGAUCACCCAUGUAGUGCGUGGAGGAUAUUGAAUGGGUGGCGUAGGACCUGCGUU
apparent Kd [3]: 106 nM | apparent Kd [4]: 18.6 nM

GGCCCGUCUGUUAGGAUAUUGUCGAACUUUAGCGGCGAGAAGGAACAUGAGGAUCACCCAUGUCCCAACUGGGA
apparent Kd [1]: 25.5 nM | apparent Kd [2]: 196 nM

GGCGAACGGGCUUACAUGAGGAUCACCCAUGUAGACUCAUGGUAGGAUAUGCUGUACUUUGUACAGCAGAAGGGCCGGUGAGCU
apparent Kd [3]: 65.8 nM | apparent Kd [4]: 38.7 nM

GGCUCAUUUACAUUAAUGUGCUGACAGGAUAUCCACGGCGGUUCCUACAUGAGGAUCACCCAUGUGGAGAAGGGUCGCUAAUGG
apparent Kd [1]: 12.4 nM | apparent Kd [2]: 18.9 nM

GGCUGGCAGCUAGGAUAUGGGCGGUCACAUGAGGAUCACCCAUGUCAACAUCAAAACCAGAUUAACCAGAAGGAGCUGCGGGCU
apparent Kd [3]: 51.8 nM | apparent Kd [4]: 796 nM

GGGACCUACGAGAAGGGCUACAUGAGGAUCACCCAUGUAAAUCUUCGGGUGGCAGGAUAUCGGCGGCUACAGGAGGGCCAGGUC
apparent Kd [2]: 38.3 nM

GGGAGACAUGAGGAUCACCCAUGUGAAAACGUGUGAGGAUAUCAAUGGAAACCAUACUGUUGAGAAGGCACUUGUC
apparent Kd [3]: 118 nM | apparent Kd [4]: 41.2 nM

GGGAGACAUGAGGAUCACCCAUGUGAAAACGUGUGAGGAUAUGUAUGGAAACCAUACUGUACAGAAGGCACUUGUC
apparent Kd [3]: 53.8 nM | apparent Kd [4]: 41 nM

GGGAGGGAUACAGGAUAUAUGACAUGAGGAUACAUGAGACAUACAAACAUGAGGAUCACCCAUGUAUAGAAGGGUAAGGGAGGG
apparent Kd [1]: 173 nM | apparent Kd [2]: 240 nM

GGGAGUGGAGGGAAUAACAUGAGGAUCACCCAUGUAUGGGAGAGAAGGCAGGUCGGAGGGCGAUCUGAGGAUAUUUAGACUCUU
apparent Kd [3]: 8.99 nM | apparent Kd [4]: 8.08 nM

GGGCAAUAGUAGAAGGGAUAUACGAAAGGUAUAUCAGGAUAUACAUGAGGAUCACCCAUGUUCUAACAGUGAUAGUCCUCCCUA
apparent Kd [1]: 24.3 nM | apparent Kd [2]: 171 nM

GGGCCCGGAGGAUAUACAUGAGGAUCACCCAUGUACCCGGGUUUUAUUGGGCCCGGGUGUAGAAGGUUGGGCCC
apparent Kd [1]: 14.1 nM | apparent Kd [2]: 13.3 nM

GGGCCCGGAGGAUAUACAUGAGGAUCACCCAUGUAGGGUUUGGGUAUUCCCGGGCCCUGUAGAAGGCCGGGCCC
apparent Kd [1]: 17.1 nM | apparent Kd [2]: 22.5 nM

GGGCCGGUGGAGAAGGAGCUUGCGAAACGCAUGCUAGGAUAUCCACAUGAGGAUCACCCAUGUGGGAAUAUCUGAUUUUCACAG
apparent Kd [1]: 3.82 nM | apparent Kd [2]: 4.76 nM
